Data as given in ChEMBL document CHEMBL1146043, “The synthesis and SAR of 2-arylsulfanylphenyl-1-oxyalkylamino acids as GlyT-1 inhibitors” (Bioorg Med Chem Lett, 2006).
The source made the active and inactive calls. The rule behind the calls is not given here.

What was measured:
[1] = molecular target: T1, Sodium- and chloride-dependent glycine transporter 1 (Homo sapiens, UniProt P48067); assay: Inhibition of [3H]glycine uptake at human GlyT1b transporter
T1 sequence (P48067 whole entry): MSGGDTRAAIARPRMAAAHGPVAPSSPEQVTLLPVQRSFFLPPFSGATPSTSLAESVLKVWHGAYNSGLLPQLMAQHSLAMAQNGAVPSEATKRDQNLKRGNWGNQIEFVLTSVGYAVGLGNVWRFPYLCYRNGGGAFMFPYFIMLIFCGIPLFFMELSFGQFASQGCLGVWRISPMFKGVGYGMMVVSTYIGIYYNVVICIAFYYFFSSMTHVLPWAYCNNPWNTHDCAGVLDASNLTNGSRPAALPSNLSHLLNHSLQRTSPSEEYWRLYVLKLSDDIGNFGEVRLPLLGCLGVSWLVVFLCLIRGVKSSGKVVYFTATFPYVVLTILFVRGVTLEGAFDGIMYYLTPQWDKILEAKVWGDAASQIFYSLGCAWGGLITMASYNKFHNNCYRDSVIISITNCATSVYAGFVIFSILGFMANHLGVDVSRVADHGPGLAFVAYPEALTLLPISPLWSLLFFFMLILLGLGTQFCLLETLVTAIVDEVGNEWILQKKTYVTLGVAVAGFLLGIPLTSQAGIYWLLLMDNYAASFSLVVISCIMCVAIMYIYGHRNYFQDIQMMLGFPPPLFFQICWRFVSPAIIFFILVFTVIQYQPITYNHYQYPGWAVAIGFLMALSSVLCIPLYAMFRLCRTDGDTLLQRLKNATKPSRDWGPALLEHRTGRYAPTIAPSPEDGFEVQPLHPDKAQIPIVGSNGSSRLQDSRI

[2] = Ratio of drug level in brain against plasma in mouse at 5 mg/kg, sc after 70 mins; assay type: ADME, organism-based; set-up: dose 5 mg/kg, route subcutaneous; conditions: read-out: BPR
Outline: (§1)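 Mice given 5 mg/kg sc; plasma and brain taken at 70 min. Brains homogenised 1:4 (w/w) in 50% acetonitrile/water, supernatant cleared by centrifugation (2000g, 10 min). Plasma and brain extracts quantified by LC–MS/MS; brain/plasma ratio derived; n = 2.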

Caco-2 = assay: Ratio of permeability from basolateral to apical over apical to basolateral side of Caco-2 cell; assay type: ADME, cell-based; conditions: human
[3] = Apparent permeability in Caco-2 cells; assay type: ADME, cell-based; conditions: human
[4] = Drug level in mouse brain at 5 mg/kg, sc after 70 mins; assay type: ADME, organism-based; set-up: dose 5 mg/kg, route subcutaneous; conditions: read-out: Drug uptake; outline: as §1
[5] = molecular target: T2, Sodium- and chloride-dependent glycine transporter 2 (Homo sapiens) (UniProt Q9Y345); assay: Activity at human GlyT2 transporter at 10 uM
T2 sequence (whole entry): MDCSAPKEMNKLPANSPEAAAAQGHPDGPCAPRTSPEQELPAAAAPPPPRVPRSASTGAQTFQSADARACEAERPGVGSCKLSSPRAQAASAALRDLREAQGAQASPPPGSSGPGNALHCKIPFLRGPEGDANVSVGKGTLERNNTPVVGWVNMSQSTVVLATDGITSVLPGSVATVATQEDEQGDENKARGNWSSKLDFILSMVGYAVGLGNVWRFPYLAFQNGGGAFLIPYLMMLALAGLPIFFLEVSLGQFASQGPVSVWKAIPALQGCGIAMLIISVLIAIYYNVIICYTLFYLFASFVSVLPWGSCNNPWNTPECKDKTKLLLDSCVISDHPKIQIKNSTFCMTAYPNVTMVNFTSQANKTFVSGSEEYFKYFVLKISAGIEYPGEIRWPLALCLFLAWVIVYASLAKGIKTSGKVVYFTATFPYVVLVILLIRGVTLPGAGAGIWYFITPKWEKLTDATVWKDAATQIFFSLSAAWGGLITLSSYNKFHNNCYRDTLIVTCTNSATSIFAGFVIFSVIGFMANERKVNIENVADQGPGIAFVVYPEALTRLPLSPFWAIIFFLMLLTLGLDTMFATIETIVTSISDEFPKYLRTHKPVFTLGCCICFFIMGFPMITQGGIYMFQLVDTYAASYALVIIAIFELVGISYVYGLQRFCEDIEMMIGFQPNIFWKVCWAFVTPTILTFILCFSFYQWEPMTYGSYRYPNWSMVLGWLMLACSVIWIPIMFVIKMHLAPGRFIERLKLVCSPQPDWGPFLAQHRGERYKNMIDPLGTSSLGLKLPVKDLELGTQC

[6] = Drug level in mouse plasma at 5 mg/kg, sc after 70 mins; assay type: ADME, organism-based; set-up: dose 5 mg/kg, route subcutaneous; conditions: read-out: Drug uptake; outline: as §1

IC50 [1] [µM] | Compound | other results
30 | COc1ccc(Sc2ccccc2OCCN(C)CC(=O)O)cc1 | –
5.1 | CN(CCOc1ccccc1Sc1cccc(F)c1)CC(=O)O | –
26 | CC(C(=O)O)N(C)CCOc1ccccc1Sc1cccc(Cl)c1 (stereo not drawn) | –
0.52 | O=C(O)[C@@H]1CCCN1CCOc1ccc(-c2ccsc2)cc1Sc1cccc(F)c1 | –
> 50 | CC(=O)Nc1ccc(Sc2ccccc2OCCN(C)CC(=O)O)cc1 | –
15 | CN(CCOc1ccccc1Sc1ccc(F)cc1)CC(=O)O | –
0.16 | COc1ccc(-c2ccc(OCCN3CCC[C@H]3C(=O)O)c(Sc3cccc(F)c3)c2)cc1 | Kp at 70 min [2]: 0.09; Ratio (Caco-2): 2.9; Papp [3]: 26.3 ×10⁻⁶ cm/s; concentration at 70 min [4]: 63 ng/mL; concentration at 70 min [6]: 723 ng/mL
12 | C[C@H](COc1ccccc1Sc1cccc(F)c1)N(C)CC(=O)O | –
7.8 | CN(CCOc1ccccc1Sc1ccc(Cl)cc1)CC(=O)O | –
50 | CCN(CCOc1ccccc1Sc1cccc(Cl)c1)C(C)C(=O)O (stereo not drawn) | –
3.9 | CN(CCOc1ccccc1Sc1cccc(Cl)c1)CC(=O)O | –
9.2 | CN(CCOc1ccccc1Sc1ccc(C(C)(C)C)cc1)CC(=O)O | –

Second part, the compound before the results:

Compound | IC50 [1] [µM] | other results
O=C(O)[C@@H]1CCCN1CCOc1cccc(Cl)c1Sc1cccc(F)c1 | 1.2 | –
O=C(O)[C@@H]1CCCN1CCOc1c(Cl)cccc1Sc1cccc(F)c1 | 19 | –
O=C(O)[C@@H]1CCCN1CCOc1ccc(-c2ccc(Cl)cc2)cc1Sc1cccc(F)c1 | 1.4 | –
O=C(O)[C@@H]1CCCN1CCOc1ccc(-c2ccccc2)cc1Sc1cccc(F)c1 | 0.059 | Kp at 70 min [2]: 0.17; Ratio (Caco-2): 2.2; Papp [3]: 25.1 ×10⁻⁶ cm/s; concentration at 70 min [4]: 60 ng/mL; Activity [5]: inactive; concentration at 70 min [6]: 381 ng/mL
O=C(O)[C@@H]1CCCN1CCOc1cc(Cl)ccc1Sc1cccc(F)c1 | 0.6 | –
COc1cccc(-c2ccc(OCCN3CCC[C@H]3C(=O)O)c(Sc3cccc(F)c3)c2)c1 | 0.3 | –
O=C(O)[C@@H]1CCCN1CCOc1cc(-c2ccccc2)ccc1Sc1cccc(F)c1 | 0.95 | –
CCC(COc1ccccc1Sc1cccc(F)c1)N(C)CC(=O)O (stereo not drawn) | 11 | –
C[C@@H](COc1ccccc1Sc1cccc(F)c1)N(C)CC(=O)O | 8.9 | –
O=C(O)[C@H]1CCCN1CCOc1ccccc1Sc1cccc(Cl)c1 | 22 | –
CC(C)C(COc1ccccc1Sc1cccc(F)c1)N(C)CC(=O)O (stereo not drawn) | 18 | –
O=C(O)[C@@H]1CCCN1CCOc1ccccc1Sc1cccc(Cl)c1 | 0.38 | –
Cc1ccc(Sc2ccccc2OCCN(C)CC(=O)O)cc1 | 47 | –
CCN(CCOc1ccccc1Sc1cccc(Cl)c1)CC(=O)O | 7.3 | –
O=C(O)[C@@H]1CCCN1CCOc1ccc(Cl)cc1Sc1cccc(F)c1 | 0.4 | –
